Calls of active or inactive are those of the source. No cut-off for these calls is given here.
Tests used:
[1] = biological target: T1, 5-hydroxytryptamine receptor 2B (Homo sapiens, UniProt P41595); assay: Agonist activity at 5HT2B receptor (unknown origin) expressed in HEK293 cells co-expressing NFAT-RE after 6 to 12 hrs by Bright-Glo luciferase reporter gene assay; type: cell-based
In short: (§1)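 HEK293T cells transiently co-transfected (PEI) with 0.1 µg/well receptor plasmid (5-HT2A, 5-HT2B or 5-HT2C) plus 0.1 µg/well NFAT-RE luciferase reporter, plated 50,000 cells/well 24 h before treatment. Compounds tested in triplicate from 10 µM down to 0.01 nM in HBSS/20 mM HEPES pH 7.4, incubated 6-12 h. Luminescence read within 5 min of Bright-Glo (1 mg/ml final). RLU fitted by non-linear regression; 5-HT Emax set to 100%.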

[2] = biological target: T1, 5-hydroxytryptamine receptor 2B; assay: Positive allosteric modulation of 5HT2B receptor (unknown origin) expressed in HEK293 cells co-expressing NFAT-RE assessed as increase in serotonin-induced reponse after 6 to 12 hrs by Bright-Glo luciferase reporter gene assay; type: cell-based
In short: (§2)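 Transiently co-transfected HEK293T cells expressing 5-HT2A, 5-HT2B or 5-HT2C with NFAT-RE luciferase, 50,000 cells/well. Test compound added first at 10 µM, 1 µM or 100 nM, in triplicate. A 5-HT concentration-response (10 µM to 0.01 nM) followed, then 6-12 h incubation. Bright-Glo luminescence was fitted by non-linear regression, with Emax normalized to 5-HT alone (100%). n=3-4.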

[3] = tested on: Rattus norvegicus; assay: Induction of anorexia in Sprague-Dawley rat assessed as suppression of food intake at 2 pmol, icv measured after 24 hrs; type: functional, organism-based
In short: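 Adult SD rats (150-200 g) on a 12 h light/dark cycle at 22 °C, with a cannula in the right ventricle (AP -0.9, ML -1.5, DV -3.5). Rats were food-deprived for 4 h with water available. Compound given i.c.v. at 2 pmol/rat in 2 µL, vehicle aCSF; lorcaserin 2 pmol as positive control. Weighed pellets were supplied 10 min later. Remaining food including spillage was weighed at 3, 6 and 24 h; n=4.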

[4] = biological target: T2, 5-hydroxytryptamine receptor 2A (Homo sapiens, UniProt P28223); assay: Positive allosteric modulation of 5HT2A receptor (unknown origin) expressed in HEK293 cells co-expressing NFAT-RE assessed as increase in serotonin-induced reponse after 6 to 12 hrs by Bright-Glo luciferase reporter gene assay; type: cell-based; in short: as §2
T2 sequence (P28223 whole entry): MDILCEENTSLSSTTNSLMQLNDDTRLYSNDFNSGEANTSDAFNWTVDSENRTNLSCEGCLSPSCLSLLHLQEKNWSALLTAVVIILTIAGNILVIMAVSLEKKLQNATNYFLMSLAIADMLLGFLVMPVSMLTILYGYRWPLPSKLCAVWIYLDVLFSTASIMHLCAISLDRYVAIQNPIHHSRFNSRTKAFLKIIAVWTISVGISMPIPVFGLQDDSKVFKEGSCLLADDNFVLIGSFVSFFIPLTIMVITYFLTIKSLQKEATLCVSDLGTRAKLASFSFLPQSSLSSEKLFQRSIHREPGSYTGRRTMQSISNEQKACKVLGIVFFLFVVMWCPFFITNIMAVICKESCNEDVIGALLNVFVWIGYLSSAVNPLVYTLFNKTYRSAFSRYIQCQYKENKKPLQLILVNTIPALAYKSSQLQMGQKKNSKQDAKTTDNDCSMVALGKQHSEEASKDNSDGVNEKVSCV

[5] = biological target: T3, 5-hydroxytryptamine receptor 2C (Homo sapiens) (UniProt P28335); assay: Agonist activity at 5HT2C receptor (unknown origin) expressed in HEK293 cells co-expressing NFAT-RE at 10 uM after 6 to 12 hrs by Bright-Glo luciferase reporter gene assay relative to control; type: cell-based
T3 sequence (whole entry): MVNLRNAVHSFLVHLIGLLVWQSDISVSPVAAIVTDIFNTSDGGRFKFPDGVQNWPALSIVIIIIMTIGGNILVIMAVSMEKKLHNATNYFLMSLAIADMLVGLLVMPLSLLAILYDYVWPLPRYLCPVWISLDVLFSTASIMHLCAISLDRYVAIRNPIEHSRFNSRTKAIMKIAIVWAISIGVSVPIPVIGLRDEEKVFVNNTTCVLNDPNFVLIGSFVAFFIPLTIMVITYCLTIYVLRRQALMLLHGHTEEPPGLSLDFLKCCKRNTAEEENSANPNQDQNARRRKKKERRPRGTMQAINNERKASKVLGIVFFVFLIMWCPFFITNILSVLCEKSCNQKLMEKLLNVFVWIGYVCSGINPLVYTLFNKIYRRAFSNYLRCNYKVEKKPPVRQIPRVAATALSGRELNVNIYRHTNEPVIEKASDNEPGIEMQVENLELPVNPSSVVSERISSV
In short: (§3)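 Primary screen at 5-HT2C in transiently co-transfected HEK293T (receptor plus NFAT-RE luciferase plasmids, 50,000 cells/well). Compounds tested in triplicate at a final 10 µM in HEPES-buffered HBSS pH 7.4 and incubated 6-12 h. Luminescence read within 5 min of Bright-Glo (1 mg/ml final). Signal normalized to the 5-HT maximal response.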

[6] = biological target: T3, 5-hydroxytryptamine receptor 2C (Homo sapiens); assay: Positive allosteric modulation of 5HT2C receptor (unknown origin) expressed in HEK293 cells co-expressing NFAT-RE assessed as increase in serotonin-induced reponse at 1 uM after 6 to 12 hrs by Bright-Glo luciferase reporter gene assay relative to serotonin; type: cell-based; in short: as §2
[7] = tested on: Rattus norvegicus; assay: Induction of anorexia in Sprague-Dawley rat assessed as suppression of food intake at 2 pmol, icv measured after 3 to 6 hrs; type: functional, organism-based
In short: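 Adult SD rats (150-200 g) on a 12 h light/dark cycle at 22 °C, cannulated in the right ventricle. Rats were fasted 4 h with free access to water, then dosed i.c.v. with 2 pmol/rat (2 µL) in aCSF vehicle; lorcaserin 2 pmol/rat served as positive control. Weighed pellets were given 10 min later, and remaining food plus spillage was weighed at 3, 6 and 24 h; n=4.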

[8] = biological target: T3, 5-hydroxytryptamine receptor 2C (Homo sapiens); assay: Positive allosteric modulation of 5HT2C receptor (unknown origin) expressed in HEK293 cells co-expressing NFAT-RE assessed as increase in serotonin-induced reponse at 100 nM after 6 to 12 hrs by Bright-Glo luciferase reporter gene assay relative to serotonin; type: cell-based; in short: as §2
[9] = biological target: T1, 5-hydroxytryptamine receptor 2B; assay: Negative allosteric modulation of 5HT2B receptor (unknown origin) expressed in HEK293 cells co-expressing NFAT-RE assessed as reduction in serotonin-induced reponse after 6 to 12 hrs by Bright-Glo luciferase reporter gene assay; type: cell-based; in short: as §2
[10] = biological target: T3, 5-hydroxytryptamine receptor 2C (Homo sapiens); assay: Agonist activity at 5HT2C receptor (unknown origin) expressed in HEK293 cells co-expressing NFAT-RE at 10 uM after 6 to 12 hrs by Bright-Glo luciferase reporter gene assay; type: cell-based; in short: as §3
[11] = biological target: T3, 5-hydroxytryptamine receptor 2C (Homo sapiens); assay: Agonist activity at 5HT2C receptor (unknown origin) expressed in HEK293 cells co-expressing NFAT-RE after 6 to 12 hrs by Bright-Glo luciferase reporter gene assay; type: cell-based; in short: as §1
[12] = biological target: T3, 5-hydroxytryptamine receptor 2C (Homo sapiens); assay: Positive allosteric modulation of 5HT2C receptor (unknown origin) expressed in HEK293 cells co-expressing NFAT-RE assessed as increase in serotonin-induced intracellular calcium flux at 1 uM preincubated for 15 mins followed by serotonin stimulation and measured for 120 secs by Fluo-4NW dye based fluorescence assay relative to serotonin; type: functional, cell-based
In short: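 5-HT2C-transfected HEK293T cells, 50,000 cells/well, loaded with Fluo-4NW calcium dye. Compound (1 µM) preincubated 15 min. 5-HT then added at 35 µl/min and fluorescence (ex 494/em 516 nm) recorded for 120 s. Fold change was calculated against baseline from the first 5 s before ligand addition. Emax normalized to 5-HT alone.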

[13] = biological target: T3, 5-hydroxytryptamine receptor 2C (Homo sapiens); assay: Positive allosteric modulation of 5HT2C receptor (unknown origin) expressed in HEK293 cells co-expressing NFAT-RE assessed as increase in serotonin-induced reponse at 10 uM after 6 to 12 hrs by Bright-Glo luciferase reporter gene assay relative to serotonin; type: cell-based; in short: as §2
[14] = biological target: 5HT2A receptor (Homo sapiens, UniProt P28223); assay: Positive allosteric modulation of 5HT2A receptor (unknown origin) expressed in HEK293 cells co-expressing NFAT-RE assessed as increase in serotonin-induced reponse at 1 uM after 6 to 12 hrs by Bright-Glo luciferase reporter gene assay relative to serotonin; type: cell-based; settings: HEK293 cells expressing 5HT2A receptor and NFAT-RE reporter; in short: as §2
Sequence of 5HT2A receptor (P28223 whole entry): as the sequence (P28223 whole entry) above

[15] = biological target: 5HT2B receptor (Homo sapiens, UniProt P41595); assay: Positive allosteric modulation of 5HT2B receptor (unknown origin) expressed in HEK293 cells co-expressing NFAT-RE assessed as increase in serotonin-induced reponse at 1 uM after 6 to 12 hrs by Bright-Glo luciferase reporter gene assay relative to serotonin; type: cell-based; settings: HEK293 cells expressing 5HT2B receptor and NFAT-RE reporter; in short: as §2
Sequence of 5HT2B receptor (P41595 whole entry): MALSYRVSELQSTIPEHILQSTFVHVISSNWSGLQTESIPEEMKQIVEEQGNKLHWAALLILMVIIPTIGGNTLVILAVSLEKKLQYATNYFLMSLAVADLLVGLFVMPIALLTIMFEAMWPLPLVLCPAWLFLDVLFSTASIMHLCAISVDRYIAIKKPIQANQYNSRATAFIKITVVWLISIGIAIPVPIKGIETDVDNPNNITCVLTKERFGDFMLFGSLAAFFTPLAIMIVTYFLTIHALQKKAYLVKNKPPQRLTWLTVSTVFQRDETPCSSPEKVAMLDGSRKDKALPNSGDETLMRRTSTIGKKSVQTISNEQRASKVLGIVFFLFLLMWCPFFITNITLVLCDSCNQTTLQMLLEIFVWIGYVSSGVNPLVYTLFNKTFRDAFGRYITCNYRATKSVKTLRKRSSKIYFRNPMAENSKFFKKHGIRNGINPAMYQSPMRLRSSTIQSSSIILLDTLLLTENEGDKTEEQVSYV

[16] = biological target: T4, 5-hydroxytryptamine receptor 2C (Homo sapiens, UniProt P28335); assay: Positive allosteric modulation of 5HT2C receptor (unknown origin) expressed in HEK293 cells co-expressing NFAT-RE assessed as increase in serotonin-induced reponse after 6 to 12 hrs by Bright-Glo luciferase reporter gene assay; type: cell-based; in short: as §2
T4 sequence (P28335 whole entry): T3 sequence (whole entry)

[17] = biological target: T2, 5-hydroxytryptamine receptor 2A; assay: Agonist activity at 5HT2A receptor (unknown origin) expressed in HEK293 cells co-expressing NFAT-RE after 6 to 12 hrs by Bright-Glo luciferase reporter gene assay; type: cell-based; in short: as §1

T1 sequence (P41595 whole entry): as above

With O=C(c1ccc(N2CCN(Cc3ccccc3)CC2)cc1)C1CC1 the Activity [1] was “Not Active”, the EC50 [2] was 11.7 nM and the Activity [3] was “inactive”. The EC50 [4] was 38 nM, the fold change (FC) [5] was 2 and the Emax [6] was 139 to 146%. For the same compound, the Activity [7] was “Active”, the Activity [8] was “Active” and the Activity [9] was “Dose-dependent effect”. For the same compound, the Activity [10] was “inactive”, the Activity [11] was “inactive” and the Emax [12] was 124%. For the same compound, the Emax [13] was 149%, the Emax at 1 µM [14] was 99% and the Emax at 1 µM [15] was 118%. For the same compound, the EC50 [16] was 5.01 nM and the Activity [17] was “Not Active”.

From ChEMBL document CHEMBL4422637, “Identification of dual role of piperazine-linked phenyl cyclopropyl methanone as positive allosteric modulator of 5-HT2C and negative allosteric modulator of 5-HT2B receptors” (Eur J Med Chem, 2019)
